From ChEMBL document CHEMBL5223168, “Using Imidazo[2,1-b][1,3,4]thiadiazol Skeleton to Design and Synthesize Novel MNK Inhibitors” (ACS Med Chem Lett, 2023)
Calls of active or inactive are those of the source. No cut-off for these calls is given here.

Tests used:
[1] = target: MAP kinase-interacting serine/threonine-protein kinase 1 (Homo sapiens, UniProt Q9BUB5); assay: Inhibition of MNK1 (unknown origin) incubated for 60 mins using CREB as substrate in presence of ATP by LANCE Ultra kinase assay
Chain of MAP kinase-interacting serine/threonine-protein kinase 1 (Q9BUB5 whole entry): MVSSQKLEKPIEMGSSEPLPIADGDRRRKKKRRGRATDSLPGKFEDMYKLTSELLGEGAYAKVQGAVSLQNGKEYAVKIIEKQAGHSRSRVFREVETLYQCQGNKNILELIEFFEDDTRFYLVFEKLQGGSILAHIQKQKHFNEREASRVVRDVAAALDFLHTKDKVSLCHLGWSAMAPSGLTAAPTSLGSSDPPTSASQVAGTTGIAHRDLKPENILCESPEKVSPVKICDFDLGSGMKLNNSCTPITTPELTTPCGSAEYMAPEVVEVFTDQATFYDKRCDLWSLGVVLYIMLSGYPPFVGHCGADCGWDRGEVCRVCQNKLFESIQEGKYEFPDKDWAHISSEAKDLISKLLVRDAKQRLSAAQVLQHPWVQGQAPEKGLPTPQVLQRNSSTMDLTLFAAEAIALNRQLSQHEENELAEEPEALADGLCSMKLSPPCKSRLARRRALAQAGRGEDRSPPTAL

3T3-L1 = assay: Inhibition of MNK in mouse 3T3-L1 cells assessed as inhibition of eIF4E phosphorylation at 5 uM incubated for 2 hrs by Western blot analysis; type: cell-based
How it was run: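 Mouse 3T3-L1 cells exposed to compound at 5 μM for 2 h; lysates resolved by SDS-PAGE and immunoblotted for phospho-eIF4E. Reference MNK inhibitor run in parallel at 1 μM.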

MEF = assay: Inhibition of MNK in MNK2 knockout mouse MEF cells assessed as inhibition of eIF4E phosphorylation at 3 uM incubated for 2 hrs by Western blot analysis; type: cell-based
How it was run: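 MEFs lacking MNK1 or MNK2 (wild-type for comparison) treated 2 h at indicated concentrations; lysates immunoblotted for p-eIF4E, which reflects the remaining MNK isoform; quantified from three independent experiments, SEM.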

MDA-MB-231 = assay: Induction of cell cycle arrest in human MDA-MB-231 cells assessed as decrease in cyclin B1 level at 5 uM incubated for 24 hrs by Western blot analysis; type: functional, cell-based
How it was run: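 A549 and MDA-MB-231 cells treated 24 h with 5 μM; lysates resolved by SDS-PAGE and immunoblotted for cyclin B1, cyclin D3 and MMP-3.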

A549 = assay: Induction of cell cycle arrest in human A549 cells assessed as accumulation of cells at G0/G1 phase at 5 uM incubated for 16 hrs by propidium iodide staining based flow cytometry (Rvb=75.4%); type: functional
[2] = Apparent volume of distribution in mouse at 25 mg/kg, iv and measured upto 24 hrs; type: ADME, organism-based; conditions: in vivo, read-out: Vz
[3] = AUC (0-t) in mouse at 50 mg/kg, po and measured upto 24 hrs; type: ADME, organism-based; set-up: dose 50 mg/kg, time < 24 hrs, route po; conditions: in vivo
[4] = test system: MAP kinase-interacting kinase MNK1/2 (Homo sapiens); assay: Inhibition of MNK in human MDA-MB-231 cells assessed as inhibition of eIF4E phosphorylation at 3 uM incubated for 2 hrs by Western blot analysis

IC50 [1]: 11.5 nM
Vd [2]: 1.52 L/kg
AUC(0-t) at 24 h [3]: 98500 ng·h/mL
inhibition [4]: Active
Compound: CN1CCN(C(=O)c2ccc(-c3nn4c(-c5ccc(C#N)cc5)cnc4s3)cc2)CC1
inhibition (3T3-L1): Active
inhibition (MEF): 50%
Activity (MDA-MB-231): Active
Activity (A549): 89.6%
